{"source": "ChEMBL document CHEMBL5344453", "about": "“Selective Recognition of c-KIT 1 G-Quadruplex by Structural Tuning of Heteroaromatic Scaffolds and Side Chains” (ACS Med Chem Lett, 2024)", "key": {"Quadruplex DNA [1]": {"target": "Quadruplex DNA", "experiment": "Binding affinity to G-quadruplex BCL-2 5-FAM-AGGGGCGGGCGCGGGAGGAAGGGGGCGGGAGCGGGGCTG-TAMRA-3 (unknown origin) assessed as dissociation constant by measuring thermogram by isothermal titration calorimetry (ITC) assay", "format": "nucleic-acid assay", "summary_of_the_method": "(§1)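 ITC of ligand binding to folded G4 in 100 mM Tris-KCl buffer, pH 7.4. Kd and stoichiometry were obtained from the isothermal heat curve and binding isotherm.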"}, "Quadruplex DNA [2]": {"test_system": "Quadruplex DNA", "experiment": "Stabilization of 5-FAM/3-TAMRA labelled G-quadruplex c-KIT1 5-FAM-GGGAGGGCGCTGGGAGGAGGG-TAMRA-3 (unknown origin) assessed as change in melting temperature incubated for 1 hr in dark condition by FRET-based melting assay", "format": "nucleic-acid assay", "details": "dose 1-10 µM", "summary_of_the_method": "(§2)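 FRET melting of dual-fluorophore (FAM/TAMRA) tagged G-quadruplex (200 nM) in 60 mM potassium cacodylate, pH 7.4. The screen used 1 μM ligand; dose series used 1, 3, 5, 7 and 10 μM. ΔTm was taken against the Tm of the same oligonucleotide without ligand.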"}, "Quadruplex DNA [3]": {"test_system": "Quadruplex DNA", "experiment": "Stabilization of G-quadruplex VEGF 5-FAM-CGGGGCGGGCCGGGGGCGGGGT-TAMRA-3 (unknown origin) assessed as change in melting temperature at 1 uM incubated for 1 hr in dark condition by FRET-based melting assay", "format": "nucleic-acid assay", "summary_of_the_method": "(§3)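 FRET melting of dual-fluorophore-tagged oligonucleotides (200 nM) in 60 mM potassium cacodylate buffer, pH 7.4, with ligand at 1 μM; ΔTm taken against the ligand-free oligonucleotide Tm as control.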"}, "Quadruplex DNA [4]": {"test_system": "Quadruplex DNA", "experiment": "Stabilization of G-quadruplex c-KIT1 5-FAM-GGGAGGGCGCTGGGAGGAGGG-TAMRA-3 (unknown origin) assessed as change in melting temperature at 5 uM incubated for 1 hr in dark condition by FRET-based melting assay", "format": "nucleic-acid assay", "summary_of_the_method": "as §2"}, "K562 [5]": {"test_system": "K562", "experiment": "Attenuation of proto-oncogene expression in human c-KIT-positive K562 cells assessed as reduction in c-KIT oncogene expression at 6 uM measured after 24 hrs by qRT-PCR analysis relative to control", "format": "functional", "summary_of_the_method": "(§4)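 K562 cells treated 24 h at two doses per ligand (3 and 6 μM, 5.5 and 11 μM; positive control 2 and 4 μM). c-KIT, c-MYC and BCL-2 mRNA measured by qRT-PCR and normalized to housekeeping gene 18s, relative to untreated control.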"}, "Quadruplex DNA [6]": {"test_system": "Quadruplex DNA", "experiment": "Stabilization of calf thymus […] ds DNA 5-FAM-CAATCGGATCGAATTCGATCCGATTG-TAMRA-3 assessed as change in melting temperature at 1 uM incubated for 1 hr in dark condition by FRET-based melting assay", "format": "nucleic-acid assay", "details": "Bos taurus", "summary_of_the_method": "as §3"}, "[7]": {"experiment": "Reduction of BCL-2 oncogene expression in human K562 cells transfected with BCL-2 plasmid construct assessed as reduction in luciferase expression at 3 uM measured after 36 hrs by luciferase reporter assay", "format": "functional", "summary_of_the_method": "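K562 cells were transfected with luciferase plasmids carrying the c-KIT, c-MYC or BCL-2 promoter G4. They were then treated with ligand (3 and 6 μM or 5.5 and 11 μM), and relative luciferase expression was measured.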"}, "Quadruplex DNA [8]": {"test_system": "Quadruplex DNA", "experiment": "Stabilization of fluorophore tagged G-quadruplex c-KIT1 (unknown origin) assessed as change in melting temperature in presence of 0 to 100 equiv calf thymus DNA at 1 uM incubated for 1 hr in dark condition by competitive FRET-based melting assay", "format": "nucleic-acid assay", "summary_of_the_method": "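Competitive FRET melting with fluorophore-labeled c-KIT 1 G-quadruplex and 1 μM ligand. Unlabeled calf thymus DNA was added at 0, 1, 5, 10, 50 and 100 molar equivalents over the labeled DNA, and ΔTm was monitored.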"}, "[9]": {"experiment": "Reduction of c-MYC oncogene expression in human K562 cells transfected with c-MYC plasmid construct assessed as reduction in luciferase expression at 3 uM measured after 36 hrs by luciferase reporter assay", "format": "functional", "summary_of_the_method": "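Promoter luciferase reporter: K562 cells transfected with a c-MYC promoter G4-containing luciferase-expressing plasmid, then ligand-treated at two doses each (3 and 6 μM, or 5.5 and 11 μM); read-out as relative luciferase expression, reported as percent reduction.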"}, "Quadruplex DNA [10]": {"test_system": "Quadruplex DNA", "experiment": "Stabilization of G-quadruplex c-KIT1 5-FAM-GGGAGGGCGCTGGGAGGAGGG-TAMRA-3 (unknown origin) assessed as change in melting temperature at 1 uM incubated for 1 hr in dark condition by FRET-based melting assay", "format": "nucleic-acid assay", "summary_of_the_method": "as §3"}, "Quadruplex DNA [11]": {"target": "Quadruplex DNA", "experiment": "Binding affinity to G-quadruplex c-KIT 2 5-FAM-GGGCGGGCGCGAGGGAGGGG-TAMRA-3 (unknown origin) assessed as dissociation constant by measuring thermogram by isothermal titration calorimetry (ITC) assay", "format": "nucleic-acid assay", "summary_of_the_method": "as §1"}, "Quadruplex DNA [12]": {"test_system": "Quadruplex DNA", "experiment": "Binding affinity to G-quadruplex c-KIT1 5-FAM-GGGAGGGCGCTGGGAGGAGGG-TAMRA-3 (unknown origin) assessed as stability by CD spectra analysis", "format": "nucleic-acid assay"}, "Quadruplex DNA [13]": {"test_system": "Quadruplex DNA", "experiment": "Stabilization of G-quadruplex h-TELO 5-FAM-TTGGGTTAGGGTTAGGGTTAGGGA-TAMRA-3 (unknown origin) assessed as change in melting temperature at 10 uM incubated for 1 hr in dark condition by FRET-based melting assay", "format": "nucleic-acid assay", "summary_of_the_method": "as §2"}, "K562 [14]": {"test_system": "K562", "experiment": "Induction of cell cycle arrest in human K562 cells assessed as accumulation at G0/G1 phase at 3 uM incubated for 24 hrs by propidium iodide based assay", "format": "functional", "summary_of_the_method": "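K562 cells were treated with ligand (3 and 6 μM or 5.5 and 11 μM) and stained with propidium iodide. The fraction of cells in each cell-cycle phase was determined by flow cytometry.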"}, "K562 [15]": {"test_system": "K562", "experiment": "Attenuation of proto-oncogene expression in human c-KIT-positive K562 cells assessed as reduction in BCL-2 oncogene expression at 3 uM measured after 24 hrs by qRT-PCR analysis relative to control", "format": "functional", "summary_of_the_method": "as §4"}, "K562 [16]": {"test_system": "K562", "experiment": "Attenuation of proto-oncogene expression in human c-KIT-positive K562 cells assessed as reduction in c-MYC oncogene expression at 6 uM measured after 24 hrs by qRT-PCR analysis relative to control", "format": "functional", "summary_of_the_method": "as §4"}, "K562 [17]": {"test_system": "K562", "experiment": "Cytotoxicity against human c-KIT-positive K562 cells assessed as cell viability measured after 24 hrs by XTT formazan assay", "format": "functional, cell-based", "details": "K562, 24 h"}, "Quadruplex DNA [18]": {"test_system": "Quadruplex DNA", "experiment": "Stabilization of G-quadruplex VEGF 5-FAM-CGGGGCGGGCCGGGGGCGGGGT-TAMRA-3 (unknown origin) assessed as change in melting temperature at 10 uM incubated for 1 hr in dark condition by FRET-based melting assay", "format": "nucleic-acid assay", "summary_of_the_method": "as §2"}, "Quadruplex DNA [19]": {"test_system": "Quadruplex DNA", "experiment": "Binding affinity to excessive G-quadruplex c-KIT2 5-FAM-GGGCGGGCGCGAGGGAGGGG-TAMRA-3 (unknown origin) assessed as fold increase in fluorescence intensity at 1 uM incubated for 1 hr in dark condition by fluorescence spectroscopy assay", "format": "nucleic-acid assay", "summary_of_the_method": "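Fluorimetric titration in 100 mM Tris-KCl buffer, pH 7.4. Ligand fixed at 1.0 μM and titrated with increasing concentrations of each G-quadruplex until fluorescence saturation. The fold increase in ligand fluorescence intensity was read, and Kd was derived from the titration plot.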"}, "K562 [20]": {"test_system": "K562", "experiment": "Induction of apoptosis in human K562 cells assessed as cell death at 3 uM incubated for 24 hrs by FITC-Annexin V and PI based flow cytometry relative to control", "format": "functional", "summary_of_the_method": "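K562 cells after ligand treatment dual-stained with annexin V and propidium iodide. Apoptotic cell populations (early and late) scored by flow cytometry dot plot analysis.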"}}, "note": "Active and inactive are the calls of the source. No cut-off for these calls is given here.", "data": [{"smiles": "CN(C)CCCNC(=O)c1ccc(-n2cc(-c3ccc4[nH]c5ccccc5c4c3)nn2)cc1", "values": [{"measurement": "Kd", "setting": "Quadruplex DNA [1]", "value": 10.8, "unit": "µM"}, {"measurement": "Activity", "setting": "Quadruplex DNA [2]", "value": "Dose-Dependent Effect"}, {"measurement": "ΔTm", "setting": "Quadruplex DNA [3]", "value": 3.5, "unit": "°C"}, {"measurement": "ΔTm", "setting": "Quadruplex DNA [4]", "value": 25.5, "unit": "°C"}, {"measurement": "inhibition at 6 µM", "setting": "K562 [5]", "value": 73, "unit": "%"}, {"measurement": "ΔTm", "setting": "Quadruplex DNA [6]", "value": 0.7, "unit": "°C"}, {"measurement": "inhibition at 3 µM", "setting": "[7]", "value": 7.8, "unit": "%"}, {"measurement": "Activity", "setting": "Quadruplex DNA [8]", "value": "Active"}, {"measurement": "inhibition at 3 µM", "setting": "[9]", "value": 6, "unit": "%"}, {"measurement": "ΔTm", "setting": "Quadruplex DNA [10]", "value": 20.1, "unit": "°C"}, {"measurement": "Kd", "setting": "Quadruplex DNA [11]", "value": 20.9, "unit": "µM"}, {"measurement": "Activity", "setting": "Quadruplex DNA [12]", "value": "Active"}, {"measurement": "ΔTm", "setting": "Quadruplex DNA [13]", "value": 20.3, "unit": "°C"}, {"measurement": "Activity", "setting": "K562 [14]", "value": 74.1, "unit": "%"}, {"measurement": "inhibition at 3 µM", "setting": "K562 [15]", "value": 29, "unit": "%"}, {"measurement": "inhibition at 6 µM", "setting": "K562 [16]", "value": 19, "unit": "%"}, {"measurement": "IC50", "setting": "K562 [17]", "value": 6.2, "unit": "µM"}, {"measurement": "ΔTm", "setting": "Quadruplex DNA [18]", "value": 11.2, "unit": "°C"}, {"measurement": "fold change (FC)", "setting": "Quadruplex DNA [19]", "value": 1.6}, {"measurement": "Activity", "setting": "K562 [20]", "value": 35, "unit": "%"}]}]}
